Consider six molecules from ChEMBL document CHEMBL1151956, “Sucutiniranes C-F, cassane-type diterpenes from Bowdichia nitida” (J Nat Prod, 2009).

pIC50: −log10 of the molar value. Activity calls are given as the source filed them. The rule behind the calls is not given here.

Assay [1] has as its system HL-60. The assay can be described thus: Cytotoxicity against human HL60 cells after 48 hrs by MTT assay. It is filed as functional, cell-based. The following applies: HL-60, 48 h. In a few lines:
(§1)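 Cells seeded in 96-well plates, HL-60 at 1 × 10^4 cells/well and HCT-116 and MCF-7 at 5 × 10^3 cells/well, then preincubated 24 h at 37 °C in humidified 5% CO2. Compounds were added at graded concentrations and incubated for 48 h at 37 °C. MTT (5 mg/mL) was added for 2 h, and formazan was dissolved in 10% SDS/0.01 N HCl. Absorbance was read at 550 and 700 nm. Triplicate wells were used, and IC50 was taken from percent living cells versus controls.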
(Tetrazolium dyes change colour on reduction, which living cells bring about.)

For assay [2], the system named is MCF7. Nature of the assay: Cytotoxicity against human MCF7 cells after 48 hrs by MTT assay. The format is functional, cell-based. The settings on record: MCF7, 48 h. In a few lines: as §1
Assay [3] has as its system HCT-116. The assay can be described thus: Cytotoxicity against human HCT116 cells after 48 hrs by MTT assay. It is filed as functional, cell-based. The following applies: HCT-116, 48 h. In a few lines:
as §1

The subject of assay [4] is Plasmodium falciparum. Nature of the assay: Antiplasmodial activity against Plasmodium falciparum 3D7. The format is functional, organism-based.
Assay [5] deals with MCF7. The assay can be described thus: Cytotoxicity against human MCF7 cells at 50 uM after 48 hrs by MTT assay. The format is functional, cell-based.
In assay [6] the test system is HCT-116. Nature of the assay: Cytotoxicity against human HCT116 cells at 50 uM after 48 hrs by MTT assay. The format is functional, cell-based.
Assay [7] concerns HL-60. Nature of the assay: Cytotoxicity against human HL60 cells at 50 uM after 48 hrs by MTT assay. It is filed as functional, cell-based.

Usually pIC50 stands for the IC50 on a negative log10 scale, so that one unit is a factor of ten. Read a high pIC50 as a small IC50. Take `CC(=O)O[C@H]1C[C@H]2[C@@H](C)C3=CC(=O)O[C@@H]3C[C@@H]2[C@@]2(C)CCCC(C)(C)[C@H]12` [12-DEOXY-SUCUTINIRANE A]: the negative logarithm of the IC50 (pIC50) in assay [1] is 4.49.
As for `CC(=O)O[C@H]1[C@H](O)[C@H]2C(C)(C)CCC[C@]2(C)[C@H]2Cc3occc3[C@H](C)[C@H]12` [Sucutinirane F], the pIC50 in assay [2] is 4.74; in assay [1], 5.12; in assay [3] it was 4.52. Moreover, the outcome in assay [4] was inactive.
Consider `CC(=O)O[C@H]1Cc2c(cc3occc3c2C)[C@@]2(C)CCCC(C)(C)[C@H]12`, for which the outcome in assay [5], in assay [6], in assay [7] and in assay [4] was inactive.
As to `Cc1c2c(cc3occc13)[C@@]1(C)CCCC(C)(C)[C@@H]1C=C2`, the outcome in assay [5], in assay [6], in assay [7] and in assay [4] was inactive.
Take `CC(=O)O[C@H]1C[C@H]2[C@@H](C)C3=CC(=O)O[C@]3(O)C[C@@H]2[C@@]2(C)CCCC(C)(C)[C@H]12` [SUCUTINIRANE A]: the pIC50 in assay [1] was 4.85.
Consider `CC(=O)O[C@H]1[C@H](O)[C@H]2[C@@H](C)c3ccoc3C[C@@H]2[C@@]2(C)CCCC(C)(C)[C@H]12` [Sucutinirane E], for which the pIC50 in assay [2] is 4.46; in assay [1], 4.92; in assay [3] it was 4.44. Besides, in assay [4], the result was inactive.
